From ChEMBL document CHEMBL1629456, “ApoA-I mimetic peptides promote pre-β HDL formation in vivo causing remodeling of HDL and triglyceride accumulation at higher dose” (Bioorg Med Chem, 2010)
Calls of active or inactive are those of the source. The rule behind the calls is not given here. *1 amine or outer side, *2 acyl side, *3 side chain or, on linkers, in order; H or OH if unused. Where a SMILES comes first, the peptide text is derived from it. [ ]: non-standard residue; d: D form. Gly(oct-7-en-1-yl) = C=CCCCCCC[C@H](N)C(=O)O; Ala(5-hexenyl) = C=CCCCCC[C@H](N)C(=O)O; X1 = CCCCCCC[C@H](N[*:1])C(=O)[*:2]

Biological target: Phospholipid-transporting ATPase ABCA1 (Mus musculus, UniProt P41233)
Assay: Induction of ABCA1-mediated [3H]cholesterol efflux in mouse RAW 264.7 macrophages after 24 hrs

Sequence of Phospholipid-transporting ATPase ABCA1 (P41233 whole entry): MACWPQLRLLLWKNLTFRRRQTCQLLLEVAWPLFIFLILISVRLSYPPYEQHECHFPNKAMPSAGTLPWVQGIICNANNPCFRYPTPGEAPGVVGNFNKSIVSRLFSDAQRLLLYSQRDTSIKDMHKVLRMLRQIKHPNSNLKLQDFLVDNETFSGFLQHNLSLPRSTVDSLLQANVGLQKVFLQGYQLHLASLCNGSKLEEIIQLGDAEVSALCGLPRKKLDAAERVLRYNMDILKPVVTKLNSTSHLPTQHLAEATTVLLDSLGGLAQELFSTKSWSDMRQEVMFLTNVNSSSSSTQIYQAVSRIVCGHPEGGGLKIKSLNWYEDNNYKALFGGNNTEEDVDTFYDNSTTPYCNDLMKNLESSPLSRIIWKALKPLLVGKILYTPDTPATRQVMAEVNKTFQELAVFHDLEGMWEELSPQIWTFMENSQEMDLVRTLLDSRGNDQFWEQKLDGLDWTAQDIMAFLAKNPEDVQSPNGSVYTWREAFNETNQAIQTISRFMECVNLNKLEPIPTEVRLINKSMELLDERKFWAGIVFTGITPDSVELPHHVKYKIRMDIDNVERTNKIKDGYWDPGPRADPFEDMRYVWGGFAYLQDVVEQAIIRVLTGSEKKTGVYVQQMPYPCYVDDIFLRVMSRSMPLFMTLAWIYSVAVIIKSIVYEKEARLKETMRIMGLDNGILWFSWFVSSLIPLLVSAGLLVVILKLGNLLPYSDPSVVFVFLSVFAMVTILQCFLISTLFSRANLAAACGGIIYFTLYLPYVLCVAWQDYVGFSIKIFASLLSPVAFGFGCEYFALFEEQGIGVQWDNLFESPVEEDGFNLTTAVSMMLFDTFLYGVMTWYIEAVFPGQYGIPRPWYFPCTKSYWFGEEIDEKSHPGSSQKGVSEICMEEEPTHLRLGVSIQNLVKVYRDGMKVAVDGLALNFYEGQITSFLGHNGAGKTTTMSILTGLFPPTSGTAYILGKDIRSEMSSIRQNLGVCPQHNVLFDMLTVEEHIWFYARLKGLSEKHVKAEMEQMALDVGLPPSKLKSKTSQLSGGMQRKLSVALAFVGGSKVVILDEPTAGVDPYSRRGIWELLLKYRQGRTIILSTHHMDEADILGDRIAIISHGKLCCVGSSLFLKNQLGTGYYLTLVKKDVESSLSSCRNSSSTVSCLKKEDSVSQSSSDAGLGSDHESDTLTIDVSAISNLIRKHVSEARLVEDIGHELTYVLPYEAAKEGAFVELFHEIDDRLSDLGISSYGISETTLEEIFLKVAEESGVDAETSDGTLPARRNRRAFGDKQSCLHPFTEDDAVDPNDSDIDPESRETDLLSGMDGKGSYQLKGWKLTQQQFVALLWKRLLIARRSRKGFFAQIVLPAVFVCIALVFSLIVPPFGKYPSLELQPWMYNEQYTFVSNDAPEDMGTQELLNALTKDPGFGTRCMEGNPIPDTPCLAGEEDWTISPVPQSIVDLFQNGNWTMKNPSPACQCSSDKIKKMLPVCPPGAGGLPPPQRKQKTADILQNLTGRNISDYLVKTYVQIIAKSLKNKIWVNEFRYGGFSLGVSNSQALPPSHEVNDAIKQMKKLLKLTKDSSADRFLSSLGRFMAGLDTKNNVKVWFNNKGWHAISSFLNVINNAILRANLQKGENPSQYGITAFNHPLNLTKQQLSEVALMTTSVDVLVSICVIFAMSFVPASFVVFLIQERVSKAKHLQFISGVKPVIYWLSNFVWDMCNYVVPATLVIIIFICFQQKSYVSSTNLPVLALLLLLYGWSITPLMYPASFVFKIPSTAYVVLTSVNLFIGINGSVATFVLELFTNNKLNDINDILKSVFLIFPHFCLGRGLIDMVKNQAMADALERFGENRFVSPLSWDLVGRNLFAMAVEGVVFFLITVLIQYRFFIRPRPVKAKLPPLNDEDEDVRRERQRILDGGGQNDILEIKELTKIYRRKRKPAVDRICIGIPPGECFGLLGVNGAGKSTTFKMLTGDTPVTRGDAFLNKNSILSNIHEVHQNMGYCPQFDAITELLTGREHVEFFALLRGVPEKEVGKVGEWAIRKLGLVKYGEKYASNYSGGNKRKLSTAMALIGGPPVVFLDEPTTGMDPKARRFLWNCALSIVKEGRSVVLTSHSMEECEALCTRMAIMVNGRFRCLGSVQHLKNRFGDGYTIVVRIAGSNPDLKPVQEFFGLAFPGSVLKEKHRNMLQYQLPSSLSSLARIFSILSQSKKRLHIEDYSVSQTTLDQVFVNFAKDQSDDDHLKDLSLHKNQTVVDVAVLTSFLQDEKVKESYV

Row | SMILES | EC50 [nM]
1 | C=CCCCCC[C@H](NC(=O)[C@H](CCC(=O)O)NC(=O)[C@H](CC(N)=O)NC(=O)[C@H](CC(C)C)NC(=O)[C@H](CCCCN)NC(=O)[C@H](CCC(=O)O)NC(=O)[C@H](CCCN=C(N)N)NC(=O)[C@H](CCCCCC=C)NC(=O)[C@H](CCC(=O)O)NC(=O)[C@H](CC(=O)O)NC(=O)[C@H](CC(C)C)NC(=O)[C@H](CCCCCC=C)NC(=O)[C@@H]1CCCN1C(C)=O)C(=O)N[C@@H](CC(C)C)C(=O)N[C@@H](CCC(=O)O)C(=O)N[C@@H](C)C(=O)N[C@@H](CC(C)C)C(=O)N[C@@H](CCCCN)C(=O)N[C@@H](CCC(N)=O)C(=O)N[C@@H](CCCCN)C(=O)N[C@@H](CC(C)C)C(=O)N[C@@H](CCCCN)C(N)=O (Ac-P[Ala(5-hexenyl)]LDE[Ala(5-hexenyl)]REKLNE[Ala(5-hexenyl)]LEALKQKLK-NH2) | 1900
2 | C=CCCCCC[C@H](NC(=O)[C@H](CCC(N)=O)NC(=O)[C@H](CCCCN)NC(=O)[C@H](CC(C)C)NC(=O)[C@H](C)NC(=O)[C@H](CCC(=O)O)NC(=O)[C@H](CC(C)C)NC(=O)[C@H](CCCCCC=C)NC(=O)[C@H](CCC(=O)O)NC(=O)[C@H](CC(N)=O)NC(=O)[C@H](CC(C)C)NC(=O)[C@H](CCCCN)NC(=O)[C@H](CCC(=O)O)NC(=O)[C@H](CCCNC(=N)N)NC(=O)[C@H](CCCCCC=C)NC(=O)[C@H](CCC(=O)O)NC(=O)[C@H](CC(=O)O)NC(=O)[C@H](CC(C)C)NC(=O)[C@H](CCCCCC=C)NC(=O)[C@@H]1CCCN1C(C)=O)C(=O)N[C@@H](CC(C)C)C(=O)N[C@@H](CCCCN)C(N)=O (Ac-P[Ala(5-hexenyl)]LDE[Ala(5-hexenyl)]REKLNE[Ala(5-hexenyl)]LEALKQ[Ala(5-hexenyl)]LK-NH2) | 6700
3 | CC(=O)N[C@H](CC(=O)O)C(=O)N[C@H](Cc1c[nH]c2ccccc12)C(=O)N[C@H](Cc1ccccc1)C(=O)N[C@H](CCCCN)C(=O)N[C@H](C)C(=O)N[C@H](Cc1ccccc1)C(=O)N[C@H](Cc1ccc(O)cc1)C(=O)N[C@H](CC(=O)O)C(=O)N[C@H](CCCCN)C(=O)N[C@@H](C(=O)N[C@H](C)C(=O)N[C@H](CCC(=O)O)C(=O)N[C@H](CCCCN)C(=O)N[C@H](Cc1ccccc1)C(=O)N[C@H](CCCCN)C(=O)N[C@H](CCC(=O)O)C(=O)N[C@H](C)C(=O)N[C@H](Cc1ccccc1)C(N)=O)C(C)C (Ac-[dD][dW][dF][dK][dA][dF][dY][dD][dK][dV][dA][dE][dK][dF][dK][dE][dA][dF]-NH2) | 2000

Test system: Plasma
Assay: Induction of pre-beta HDL formation in human plasma after 2 hrs by ELISA
Type: functional, cell-free
Procedure, shortened: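 Increasing peptide concentrations were incubated with normal human plasma at 37 °C for 2 h. Pre-β HDL was quantified by a commercial human pre-β HDL ELISA.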

Row | SMILES | Activity
4 | C=CCCCCCC[C@H](NC(=O)[C@H](CCC(=O)O)NC(=O)[C@H](CC(N)=O)NC(=O)[C@H](CC(C)C)NC(=O)[C@H](CCCCN)NC(=O)[C@H](CCC(=O)O)NC(=O)[C@H](CCCNC(=N)N)NC(=O)[C@H](Cc1ccccc1)NC(=O)[C@H](CCC(=O)O)NC(=O)[C@H](CC(=O)O)NC(=O)[C@H](CC(C)C)NC(=O)[C@@H](NC(=O)[C@@H]1CCCN1C(C)=O)C(C)C)C(=O)N[C@@H](CC(C)C)C(=O)N[C@@H](CCC(=O)O)C(=O)N[C@@H](C)C(=O)N[C@@H](CC(C)C)C(=O)N[C@@H](CCCCN)C(=O)N[C@@H](CCC(N)=O)C(=O)N[C@@H](CCCCN)C(=O)N[C@@H](CC(C)C)C(=O)N[C@@H](CCCCN)C(N)=O (Ac-PVLDEFREKLNE[Gly(oct-7-en-1-yl)]LEALKQKLK-NH2) | Dose-dependent effect
5 | CCCCCCC[C@H](NC(=O)[C@H](CCC(=O)O)NC(=O)[C@H](CC(N)=O)NC(=O)[C@H](CC(C)C)NC(=O)[C@H](CCCCN)NC(=O)[C@H](CCC(=O)O)NC(=O)[C@H](CCCNC(=N)N)NC(=O)[C@H](Cc1ccccc1)NC(=O)[C@H](CCC(=O)O)NC(=O)[C@H](CC(=O)O)NC(=O)[C@H](CC(C)C)NC(=O)[C@@H](NC(=O)[C@@H]1CCCN1C(C)=O)C(C)C)C(=O)N[C@@H](CC(C)C)C(=O)N[C@@H](CCC(=O)O)C(=O)N[C@@H](C)C(=O)N[C@@H](CC(C)C)C(=O)N[C@@H](CCCCN)C(=O)N[C@@H](CCC(N)=O)C(=O)N[C@@H](CCCCN)C(=O)N[C@@H](CC(C)C)C(=O)N[C@@H](CCCCN)C(N)=O (Ac-PVLDEFREKLNE[X1]LEALKQKLK-NH2) | Dose-dependent effect
6 | C=CCCCCC[C@H](NC(=O)[C@H](CCC(=O)O)NC(=O)[C@H](CC(N)=O)NC(=O)[C@H](CC(C)C)NC(=O)[C@H](CCCCN)NC(=O)[C@H](CCC(=O)O)NC(=O)[C@H](CCCNC(=N)N)NC(=O)[C@H](Cc1ccccc1)NC(=O)[C@H](CCC(=O)O)NC(=O)[C@H](CC(=O)O)NC(=O)[C@H](CC(C)C)NC(=O)[C@H](CCCCCC=C)NC(=O)[C@@H]1CCCN1C(C)=O)C(=O)N[C@@H](CC(C)C)C(=O)N[C@@H](CCC(=O)O)C(=O)N[C@@H](C)C(=O)N[C@@H](CC(C)C)C(=O)N[C@@H](CCCCN)C(=O)N[C@@H](CCC(N)=O)C(=O)N[C@@H](CCCCN)C(=O)N[C@@H](CC(C)C)C(=O)N[C@@H](CCCCN)C(N)=O (Ac-P[Ala(5-hexenyl)]LDEFREKLNE[Ala(5-hexenyl)]LEALKQKLK-NH2) | inactive

Biological target: Lipoprotein lipase (Bos taurus) (UniProt P11151)
Assay: Inhibition of Lipoprotein lipase in vitro

Row | SMILES | IC50 [µM]
7 | CC(=O)N[C@H](CC(=O)O)C(=O)N[C@H](Cc1c[nH]c2ccccc12)C(=O)N[C@H](Cc1ccccc1)C(=O)N[C@H](CCCCN)C(=O)N[C@H](C)C(=O)N[C@H](Cc1ccccc1)C(=O)N[C@H](Cc1ccc(O)cc1)C(=O)N[C@H](CC(=O)O)C(=O)N[C@H](CCCCN)C(=O)N[C@@H](C(=O)N[C@H](C)C(=O)N[C@H](CCC(=O)O)C(=O)N[C@H](CCCCN)C(=O)N[C@H](Cc1ccccc1)C(=O)N[C@H](CCCCN)C(=O)N[C@H](CCC(=O)O)C(=O)N[C@H](C)C(=O)N[C@H](Cc1ccccc1)C(N)=O)C(C)C (Ac-[dD][dW][dF][dK][dA][dF][dY][dD][dK][dV][dA][dE][dK][dF][dK][dE][dA][dF]-NH2) | 24
